Columns and labels:
[1] = target: GABA-A receptor; anion channel; experiment: Displacement of [3H]muscimol from GABAA receptor in SPRD rat brain synaptic membranes by scintillation counting method; format: cell membranes
How it was run: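 Rat synaptic membranes were thawed, homogenized in ice-cold 50 mM Tris-HCl pH 7.4, and spun at 48,000g for 10 min at 4 °C, with the wash repeated four times. Incubation was with 5 nM [3H]muscimol (final) and varying test concentrations for 60 min at 0 °C, then GF/C filtration and scintillation counting.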

[2] = Dissociation constant, pKa of the compound by diode array detector method; format: physicochemical
How it was run: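 pKa was determined by titration in methanol cosolvent at 23–48%, with three titrations per compound. An in-line diode-array detector recorded UV-Vis spectra, and the titration was mapped against the spectra of the protonated and unprotonated species.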

[3] = target: T1, GABA-A receptor; alpha-1/beta-2/gamma-2 (Homo sapiens, UniProt P14867+P18507+P47870); experiment: (§1) Agonist activity at human GABAAalpha1beta2gamma2S receptor expressed in tsA-201cells by FLIPR membrane potential blue assay
T1 sequence (P14867 whole entry): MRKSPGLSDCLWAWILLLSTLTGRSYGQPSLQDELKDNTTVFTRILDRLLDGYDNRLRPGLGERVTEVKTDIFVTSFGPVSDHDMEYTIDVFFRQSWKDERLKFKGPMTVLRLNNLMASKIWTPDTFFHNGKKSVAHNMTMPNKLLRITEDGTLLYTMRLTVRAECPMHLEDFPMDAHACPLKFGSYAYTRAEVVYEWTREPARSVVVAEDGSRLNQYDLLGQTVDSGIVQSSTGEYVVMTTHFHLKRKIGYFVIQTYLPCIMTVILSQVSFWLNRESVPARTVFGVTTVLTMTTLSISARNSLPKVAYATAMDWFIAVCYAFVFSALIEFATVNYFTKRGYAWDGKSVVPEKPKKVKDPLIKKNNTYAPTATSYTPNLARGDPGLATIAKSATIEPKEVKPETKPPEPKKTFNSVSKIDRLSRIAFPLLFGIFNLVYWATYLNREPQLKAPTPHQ
T1 sequence (P47870 whole entry): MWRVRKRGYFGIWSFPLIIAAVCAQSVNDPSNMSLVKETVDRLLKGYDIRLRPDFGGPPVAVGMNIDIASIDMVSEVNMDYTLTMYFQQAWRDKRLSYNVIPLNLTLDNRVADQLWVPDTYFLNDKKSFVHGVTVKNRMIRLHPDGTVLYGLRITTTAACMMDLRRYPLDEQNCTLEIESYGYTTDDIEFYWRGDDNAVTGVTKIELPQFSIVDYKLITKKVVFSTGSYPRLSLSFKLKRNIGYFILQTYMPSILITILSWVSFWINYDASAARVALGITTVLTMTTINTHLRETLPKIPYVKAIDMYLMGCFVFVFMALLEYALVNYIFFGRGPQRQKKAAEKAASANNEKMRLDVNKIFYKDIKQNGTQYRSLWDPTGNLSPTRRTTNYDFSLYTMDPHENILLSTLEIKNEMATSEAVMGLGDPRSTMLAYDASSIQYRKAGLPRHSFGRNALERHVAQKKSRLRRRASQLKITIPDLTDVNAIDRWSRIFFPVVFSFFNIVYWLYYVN
T1 sequence (P18507 whole entry): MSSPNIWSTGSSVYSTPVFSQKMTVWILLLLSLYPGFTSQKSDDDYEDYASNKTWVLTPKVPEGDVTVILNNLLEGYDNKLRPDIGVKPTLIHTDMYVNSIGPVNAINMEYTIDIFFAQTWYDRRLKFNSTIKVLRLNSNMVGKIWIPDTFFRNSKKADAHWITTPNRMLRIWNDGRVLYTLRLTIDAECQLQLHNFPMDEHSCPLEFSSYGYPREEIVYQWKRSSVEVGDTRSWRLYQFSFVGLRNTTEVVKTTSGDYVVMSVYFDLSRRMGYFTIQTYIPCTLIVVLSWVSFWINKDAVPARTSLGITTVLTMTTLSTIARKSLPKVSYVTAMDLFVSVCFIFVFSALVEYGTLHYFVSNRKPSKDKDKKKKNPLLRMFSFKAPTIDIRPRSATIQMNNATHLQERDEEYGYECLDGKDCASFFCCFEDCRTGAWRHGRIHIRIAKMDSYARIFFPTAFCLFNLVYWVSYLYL
How it was run: (§2)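 tsA201 cells (8×10^5 per 6 cm dish) were transfected with α1, α2, α3 or α5 plus β2 and γ2S cDNAs (1:1:3), or with ρ1 alone. Next day cells were replated into poly-D-lysine 96-well plates. After 16–24 h they were washed with Krebs buffer pH 7.4, given membrane-potential dye, held 30 min at 37 °C, and read at 560 nm emission. Concentration-response curves used ΔFU before versus after agonist; duplicates were run ≥3 times.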

[4] = target: T2, Gamma-aminobutyric acid receptor subunit rho-1 (Homo sapiens, UniProt P24046); experiment: Agonist activity at human GABAA rho1 expressed in tsA-201cells by FLIPR membrane potential blue assay; how it was run: as §2
[5] = target: T3, GABA A receptor alpha-3/beta-2/gamma-2 (Homo sapiens, UniProt P18507+P34903+P47870); experiment: Agonist activity at human GABAAalpha3beta2gamma2S receptor expressed in tsA-201cells by FLIPR membrane potential blue assay; how it was run: as §2
T3 sequence (P47870 whole entry): T1 sequence (P47870 whole entry)
T3 sequence (P18507 whole entry): T1 sequence (P18507 whole entry)
T3 sequence (P34903 whole entry): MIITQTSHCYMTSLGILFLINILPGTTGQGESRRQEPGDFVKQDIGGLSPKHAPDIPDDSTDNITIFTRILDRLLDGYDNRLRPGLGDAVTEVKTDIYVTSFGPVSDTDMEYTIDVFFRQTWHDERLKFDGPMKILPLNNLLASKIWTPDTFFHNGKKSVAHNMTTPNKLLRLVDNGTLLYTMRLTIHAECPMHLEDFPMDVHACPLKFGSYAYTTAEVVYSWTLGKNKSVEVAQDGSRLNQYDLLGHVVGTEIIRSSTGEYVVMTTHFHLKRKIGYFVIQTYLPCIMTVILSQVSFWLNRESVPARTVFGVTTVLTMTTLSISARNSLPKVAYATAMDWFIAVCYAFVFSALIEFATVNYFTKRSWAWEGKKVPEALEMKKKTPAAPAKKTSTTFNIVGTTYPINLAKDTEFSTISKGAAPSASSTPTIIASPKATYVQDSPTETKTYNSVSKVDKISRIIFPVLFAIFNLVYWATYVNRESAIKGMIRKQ

[6] = target: T4, GABA A receptor alpha-2/beta-2/gamma-2 (Homo sapiens, UniProt P18507+P47869+P47870); experiment: Agonist activity at human GABAAalpha2beta2gamma2S receptor expressed in tsA-201cells by FLIPR membrane potential blue assay; how it was run: as §2
T4 sequence (P47870 whole entry): T1 sequence (P47870 whole entry)
T4 sequence (P18507 whole entry): T1 sequence (P18507 whole entry)
T4 sequence (P47869 whole entry): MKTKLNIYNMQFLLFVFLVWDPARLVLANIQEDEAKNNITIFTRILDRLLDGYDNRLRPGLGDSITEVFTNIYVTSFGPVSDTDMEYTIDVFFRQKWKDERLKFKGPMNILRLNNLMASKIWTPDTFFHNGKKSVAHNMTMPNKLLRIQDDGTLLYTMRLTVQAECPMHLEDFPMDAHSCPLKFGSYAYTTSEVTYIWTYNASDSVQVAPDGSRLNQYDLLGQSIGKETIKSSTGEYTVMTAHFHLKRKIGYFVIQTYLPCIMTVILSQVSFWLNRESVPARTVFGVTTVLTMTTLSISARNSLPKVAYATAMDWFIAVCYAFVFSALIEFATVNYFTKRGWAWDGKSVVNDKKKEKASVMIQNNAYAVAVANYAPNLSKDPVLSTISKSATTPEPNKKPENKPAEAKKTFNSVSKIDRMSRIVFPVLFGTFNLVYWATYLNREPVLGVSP

[7] = target: GABA A receptor alpha-3/beta-2/gamma-2 (Homo sapiens) (UniProt P47870+P18507+P34903); experiment: Agonist activity at human GABAAalpha3beta2gamma2S receptor expressed in tsA-201cells by FLIPR membrane potential blue assay relative to GABA
[8] = tested on: tsA-201; experiment: Agonist activity at human GABAAalpha5beta2gamma2S receptor expressed in tsA-201cells by FLIPR membrane potential blue assay relative to GABA
[9] = target: GABA A receptor alpha-2/beta-2/gamma-2 (Homo sapiens) (UniProt P47870+P18507+P47869); experiment: Agonist activity at human GABAAalpha2beta2gamma2S receptor expressed in tsA-201cells by FLIPR membrane potential blue assay relative to GABA
[10] = Agonist activity at human GABAAalpha5beta2gamma2S receptor expressed in tsA-201cells by FLIPR membrane potential blue assay; format: cell membranes
[11] = target: T2, Gamma-aminobutyric acid receptor subunit rho-1; experiment: Agonist activity at human GABAA rho1 expressed in tsA-201cells by FLIPR membrane potential blue assay relative to GABA
[12] = target: T5, GABA-A receptor; alpha-1/beta-2/gamma-2 (Homo sapiens, UniProt P14867+P47870+P18507); experiment: as §1; settings: tsa-201; how it was run: as §2
T5 sequence (P14867 whole entry): T1 sequence (P14867 whole entry)
T5 sequence (P47870 whole entry): T1 sequence (P47870 whole entry)
T5 sequence (P18507 whole entry): T1 sequence (P18507 whole entry)

T2 sequence (P24046 whole entry): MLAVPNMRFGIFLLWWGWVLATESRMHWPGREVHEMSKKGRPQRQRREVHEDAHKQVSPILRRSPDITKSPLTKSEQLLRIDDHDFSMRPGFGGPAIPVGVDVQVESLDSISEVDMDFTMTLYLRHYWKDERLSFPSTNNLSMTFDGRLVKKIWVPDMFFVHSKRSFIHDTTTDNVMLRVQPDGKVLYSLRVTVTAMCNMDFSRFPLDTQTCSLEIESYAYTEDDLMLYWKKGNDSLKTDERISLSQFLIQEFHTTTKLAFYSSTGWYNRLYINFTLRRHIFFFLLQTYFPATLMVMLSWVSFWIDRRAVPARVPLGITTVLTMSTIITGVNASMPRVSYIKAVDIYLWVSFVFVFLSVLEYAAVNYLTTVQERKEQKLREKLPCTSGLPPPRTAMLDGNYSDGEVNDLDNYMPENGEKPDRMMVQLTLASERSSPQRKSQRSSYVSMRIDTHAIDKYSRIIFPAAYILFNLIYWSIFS

## Nc1cc(C(=O)O)ccn1
[1]
  Ki: 19 µM

## Nc1cc(-c2ccccc2)c(C(=O)O)cn1
[1]
  Ki: > 100 µM

## NC1=NCC(C(=O)O)CC1 (stereo not given)
[2]
  pKa: 12.4
[3]; read-out: EC50
  EC50: 2.6 µM
[4]; read-out: EC50
  EC50: 2.3 µM
[4]; read-out: pEC50 (converted)
  EC50: 1.23 µM
[1]
  Ki: 0.044 µM
[5]
  EC50: 1.1 µM
[6]
  EC50: 0.82 µM
[7]
  Rmax: 93%
[8]
  Rmax: 100%
[9]
  Rmax: 101%
[10]
  EC50: 92 nM
  pEC50: 7.04
[11]
  Rmax: 64%

## NC1=NCC(C(=O)O)CN1 (stereo not given)
[2]
  pKa: 12.7
[3]; read-out: EC50
  EC50: 14 µM
[4]; read-out: EC50
  EC50: 8.1 µM
[4]; read-out: pEC50 (converted)
  EC50: 1.58 µM
[1]
  Ki: 0.54 µM
[5]
  EC50: 19 µM
[6]
  EC50: 9.4 µM
[7]
  Rmax: 85%
[8]
  Rmax: 113%
[9]
  Rmax: 91%
[10]
  EC50: 2100 nM
  pEC50: 5.68
[11]
  Rmax: 55%

## Nc1ccc(CC(=O)O)cn1
[1]
  Ki: 90 µM

## CNc1ccc(C(=O)O)cn1
[1]
  Ki: > 100 µM

## Nc1ccc(C(=O)O)cn1
[2]
  pKa: 6.2
[3]; read-out: EC50
  EC50: > 300 µM
[3]; read-out: pEC50 (converted)
  EC50: > 316 µM
[4]; tsa-201
  EC50: Active
[1]
  Ki: 4.4 µM
  pKi: 5.39

## CNC1=NCC(C(=O)O)CC1 (stereo not given)
[12]
  pEC50: < 3
[3]; read-out: EC50
  EC50: > 1000 µM
[1]
  Ki: 49 µM
  pKi: 4.32

## CCCCc1nc(N)ccc1C(=O)O
[12]
  pEC50: < 3
[3]; read-out: EC50
  EC50: > 1000 µM
[4]; read-out: EC50
  EC50: > 1000 µM
[4]; tsa-201
  pEC50: < 3
[1]
  Ki: 7.1 µM

## Nc1ncc(C(=O)O)cn1
[2]
  pKa: 1.9
[1]
  Ki: > 100 µM

## CCc1cc(N)ncc1C(=O)O
[12]
  pEC50: < 3
[3]; read-out: EC50
  EC50: > 1000 µM
[4]; read-out: EC50
  EC50: > 1000 µM
[4]; tsa-201
  pEC50: < 3
[1]
  Ki: 9.3 µM

## Nc1ncc(C(=O)O)cc1I
[1]
  Ki: > 100 µM

## Cc1nc(N)ccc1C(=O)O
[12]
  EC50: Active
[4]; tsa-201
  EC50: Active
[1]
  Ki: 1.4 µM

## CCCCc1cc(N)ncc1C(=O)O
[12]
  pEC50: < 3
[3]; read-out: EC50
  EC50: > 1000 µM
[4]; read-out: EC50
  EC50: > 1000 µM
[4]; tsa-201
  pEC50: < 3
[1]
  Ki: 24 µM

## CCc1nc(N)ccc1C(=O)O
[12]
  pEC50: < 3
[3]; read-out: EC50
  EC50: > 1000 µM
[4]; read-out: EC50
  EC50: > 1000 µM
[4]; tsa-201
  pEC50: < 3
[1]
  Ki: 2.1 µM

## Nc1ccc(C(=O)O)c(Cl)n1
[1]
  Ki: > 100 µM

## Nc1cccc(C(=O)O)n1
[1]
  Ki: > 100 µM

## O=C(O)C1=CCNCC1 [ISOGUVACINE]
[3]; read-out: EC50
  EC50: 11 µM
[4]; read-out: EC50
  EC50: 39 µM
[1]
  Ki: 0.055 µM
[5]
  EC50: 5.6 µM
[6]
  EC50: 4.5 µM
[7]
  Rmax: 91%
[8]
  Rmax: 101%
[9]
  Rmax: 95%
[10]
  EC50: 780 nM
  pEC50: 6.1
[11]
  Rmax: 85%

## O=C(O)c1cncnc1
[2]
  pKa: 1.4
[1]
  Ki: > 100 µM

## Cc1cc(C(=O)O)cnc1N
[1]
  Ki: > 100 µM

## Nc1ccc(C(=O)O)c(-c2ccccc2)n1
[1]
  Ki: > 100 µM

## Nc1cc(CC(=O)O)ccn1
[1]
  Ki: 73 µM

## Nc1cccc(CC(=O)O)n1
[1]
  Ki: > 100 µM

## Nc1ncccc1CC(=O)O
[1]
  Ki: > 100 µM

## NCc1cc(O)no1 [MUSCIMOL]
[7]
  Rmax: 97%
[8]
  Rmax: 114%
[9]
  Rmax: 99%
[10]
  EC50: 54 nM
  pEC50: 7.27
[11]
  Rmax: 98%

## Nc1ncccc1C(=O)O
[1]
  Ki: > 100 µM

## NCc1cc(=O)[nH]o1 [MUSCIMOL]
[1]
  Ki: 0.006 µM

## CCc1cc(C(=O)O)cnc1N
[1]
  Ki: > 100 µM

— ChEMBL document CHEMBL3351648, “Synthesis and pharmacological evaluation of 6-aminonicotinic acid analogues as novel GABA(A) receptor agonists” (Eur J Med Chem, 2014)
